Source: publication PMC11956937 (bioRxiv, 2025)

Columns and labels:
human TOP3B = human TOP3B (Homo sapiens, UniProt O95985); assay: Inhibition of human TOP3B relaxation of supercoiled DNA; assay type: biochemical; conditions: for Inhibition of the DNA relaxation activity of human TOP3B: tested at up to 200 μM concentration
In short: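 TOP3B (Sf9-expressed, GST/gel-filtration purified) and E. coli-expressed His-TDRD3 each at 18 nM, then DMSO or test compound, then 500 ng supercoiled pBAD/Thio plasmid; 20 mM HEPES-KOH pH 7.5, 5 mM MgCl2, 1 mM DTT, 0.1 mg/ml BSA; 37 ℃, 1 h. SDS/proteinase K stop; 1% agarose with 5 μg/mL chloroquine, SYBR Gold. Relaxed DNA gives % inhibition vs DMSO; 200 μM screen, IC50 from serial dilutions, 3–4 repeats.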

human TOP1 = target: T1, human TOP1 (Homo sapiens, UniProt P11387); assay: Inhibition of human TOP1 relaxation activity; assay type: biochemical; conditions: comparison of IC50 values for TOP3B and TOP1 relaxation
T1 sequence (P11387 1-765): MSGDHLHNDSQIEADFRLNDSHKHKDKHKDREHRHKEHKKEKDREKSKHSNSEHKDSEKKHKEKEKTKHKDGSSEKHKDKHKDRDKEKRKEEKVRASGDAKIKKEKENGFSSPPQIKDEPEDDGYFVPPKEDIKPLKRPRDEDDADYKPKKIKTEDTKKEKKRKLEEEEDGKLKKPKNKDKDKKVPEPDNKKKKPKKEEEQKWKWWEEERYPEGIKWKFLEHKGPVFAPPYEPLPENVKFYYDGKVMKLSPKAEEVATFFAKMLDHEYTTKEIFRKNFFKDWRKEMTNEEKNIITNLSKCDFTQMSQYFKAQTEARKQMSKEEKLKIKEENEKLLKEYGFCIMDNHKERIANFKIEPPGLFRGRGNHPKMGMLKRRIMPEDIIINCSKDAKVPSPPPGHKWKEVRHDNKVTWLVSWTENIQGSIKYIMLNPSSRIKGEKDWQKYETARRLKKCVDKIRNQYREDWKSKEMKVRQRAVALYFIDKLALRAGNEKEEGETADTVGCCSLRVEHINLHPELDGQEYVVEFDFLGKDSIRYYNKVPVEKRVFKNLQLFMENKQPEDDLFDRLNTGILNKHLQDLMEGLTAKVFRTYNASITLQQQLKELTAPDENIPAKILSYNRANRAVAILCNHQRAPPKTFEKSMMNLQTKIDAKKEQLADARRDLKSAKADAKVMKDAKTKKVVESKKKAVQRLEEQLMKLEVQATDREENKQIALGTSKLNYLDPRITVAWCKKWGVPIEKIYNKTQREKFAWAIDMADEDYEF
In short: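 Recombinant human TOP1 expressed in S. cerevisiae EKY3, 1 unit, with 200 ng supercoiled pBAD/Thio plasmid in 10 mM Tris-HCl pH 8.0, 150 mM NaCl, 1 mM EDTA, 0.1 mM spermidine, 0.1 mg/mL BSA, 5% glycerol; 37 °C, 30 min; SDS stop. Run on 1% agarose in TAE, 20 h at 25 V; ethidium bromide stain. Remaining supercoiled DNA quantified as % inhibition vs DMSO; TOP1 IC50 compared with TOP3B IC50.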

Chain of human TOP3B (O95985 whole entry): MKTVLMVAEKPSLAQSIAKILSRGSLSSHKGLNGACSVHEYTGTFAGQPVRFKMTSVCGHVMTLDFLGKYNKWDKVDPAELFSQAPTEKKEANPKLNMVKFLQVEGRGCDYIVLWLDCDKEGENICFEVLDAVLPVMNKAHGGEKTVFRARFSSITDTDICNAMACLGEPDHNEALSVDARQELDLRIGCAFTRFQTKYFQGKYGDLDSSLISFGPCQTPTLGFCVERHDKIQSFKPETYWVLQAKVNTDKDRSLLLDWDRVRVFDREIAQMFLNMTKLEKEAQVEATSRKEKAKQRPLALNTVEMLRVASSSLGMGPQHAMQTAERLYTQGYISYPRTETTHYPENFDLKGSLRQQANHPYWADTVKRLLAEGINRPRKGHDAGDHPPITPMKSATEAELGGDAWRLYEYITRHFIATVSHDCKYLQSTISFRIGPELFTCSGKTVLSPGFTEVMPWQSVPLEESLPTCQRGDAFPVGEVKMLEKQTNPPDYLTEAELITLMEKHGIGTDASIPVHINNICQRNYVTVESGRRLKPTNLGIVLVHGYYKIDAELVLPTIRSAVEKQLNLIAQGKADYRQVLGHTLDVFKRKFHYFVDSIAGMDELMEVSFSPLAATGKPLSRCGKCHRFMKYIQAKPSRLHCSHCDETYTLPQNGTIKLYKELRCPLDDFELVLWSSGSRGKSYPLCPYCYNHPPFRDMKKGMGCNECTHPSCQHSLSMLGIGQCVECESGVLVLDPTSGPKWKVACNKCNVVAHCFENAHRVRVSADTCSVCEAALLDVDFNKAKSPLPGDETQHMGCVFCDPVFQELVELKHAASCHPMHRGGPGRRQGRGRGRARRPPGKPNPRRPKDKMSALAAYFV
Chain of human TOP3B (Q9H7E2 whole entry partner): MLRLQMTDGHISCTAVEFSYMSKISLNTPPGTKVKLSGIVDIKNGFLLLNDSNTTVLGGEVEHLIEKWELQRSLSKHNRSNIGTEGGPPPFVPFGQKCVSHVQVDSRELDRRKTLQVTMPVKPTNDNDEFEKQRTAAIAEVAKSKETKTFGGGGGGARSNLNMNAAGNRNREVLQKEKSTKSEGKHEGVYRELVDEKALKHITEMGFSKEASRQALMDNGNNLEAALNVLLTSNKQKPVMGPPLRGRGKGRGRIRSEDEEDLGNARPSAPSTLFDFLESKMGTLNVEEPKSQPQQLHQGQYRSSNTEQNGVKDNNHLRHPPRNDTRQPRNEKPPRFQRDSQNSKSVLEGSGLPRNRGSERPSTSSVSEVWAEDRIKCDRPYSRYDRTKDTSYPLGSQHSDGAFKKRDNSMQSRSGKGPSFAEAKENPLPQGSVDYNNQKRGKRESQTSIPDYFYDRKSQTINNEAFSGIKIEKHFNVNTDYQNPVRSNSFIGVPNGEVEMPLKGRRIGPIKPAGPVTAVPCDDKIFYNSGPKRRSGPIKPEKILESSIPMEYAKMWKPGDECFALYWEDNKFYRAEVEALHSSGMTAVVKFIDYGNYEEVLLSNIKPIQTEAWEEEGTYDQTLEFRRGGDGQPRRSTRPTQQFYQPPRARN

Row | IC50 (human TOP3B) [µM] | SMILES | Inhibition of the DNA relaxation activity of human TOP3B (human TOP3B) | Selectivity for inhibition of human TOP3B versus TOP1 (human TOP1)
1 |  | CN1CCN(C2CCN(C(=O)Nc3cc(Oc4ccc(NC(=O)C5(C(=O)Nc6ccc(F)cc6)CC5)c(F)c4)ccn3)CC2)CC1 [golvatinib] | Inhibition was observed only for bemcentinib | 
2 |  | Cc1cc(Nc2ncnc3ccc(NC4=NC(C)(C)CO4)cc23)ccc1Oc1ccn2ncnc2c1 [tucatinib] | Inhibition was observed only for bemcentinib | 
3 |  | Cc1cn(-c2cc(NC(=O)c3ccc(C)c(Nc4nccc(-c5cccnc5)n4)c3)cc(C(F)(F)F)c2)cn1 [nilotinib] | Inhibition was observed only for bemcentinib | 
4 |  | CNC(=O)c1cc(Oc2ccc(NC(=O)Nc3cc(C(C)(C)C)nn3-c3ccc4ncccc4c3)c(F)c2)ccn1 [rebastinib] | Inhibition was observed only for bemcentinib | 
5 |  | Cc1cn(-c2cc(NC(=O)c3ccc(C)c(Nc4nccc(-c5cnccn5)n4)c3)cc(C(F)(F)F)c2)cn1 [radotinib] | Inhibition was observed only for bemcentinib | 
6 | 34.3 | Nc1nc(Nc2ccc3c(c2)CC[C@@H](N2CCCC2)CC3)nn1-c1cc2c(nn1)-c1ccccc1CCC2 [bemcentinib] | Inhibition was observed | inhibits TOP3B with greater potency than TOP1
